According to PubChem BioAssay:
Activity calls are given as the source filed them.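 How the source made its calls, unless noted: active means viability loss from added drug above about 55%, and viability with drug at most 40%, in both replicates (limit read from the data, passing the limit was not always enough); inconclusive means both conditions met in only one replicate; inactive means neither replicate meets both conditions.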

Assays:
[1] = HUVEC growth inhibition – cell-based, human, primary screen (AID 575;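 active means viability at or below 30% in both replicate assays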;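 further: 100% = median of untreated cell wells with 0.1% DMSO on each plate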); details: HUVEC proliferation, CellTiter-Glo luminescence, 72 h; at 10 µM; stronger effect = lower value
Summary of the method: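 Test system – primary HUVEC, no more than 12 passages · Dosing – one dose, 10 µM final, 0.1% DMSO · Times – 72 h treatment at 37 °C · Measured by – ATP-based CellTiter-Glo luminescent read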

[2] = growth inhibitors of H69AR lung tumor, primary screen, human, duplicate replicates (AID 580;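 active means viability at or under a set limit in both replicates, limit being median viability minus 3 SD, cut at about 48% in these data, passing the limit was not always enough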;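 further: 100% = mean luminescence of untreated wells and 0% = no signal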); details: H69AR lung tumor cells viability, ATP luminescence, 72 h; at 10 µM; stronger effect = lower value
[3] = reversal of MRP1-mediated doxorubicin resistance, pilot screen, H69AR cells, doxorubicin co-treatment (AID 601); details: CellTiter-Glo, 72 h, at 10 µM; for differential viability (reversal): stronger effect = higher value
[4] = 384-well plate pilot, post-Golgi transport modulator project, inhibition of yeast transport mutant growth (AID 636; in the data active means inhibition above about 31%); details: absorbance 615 nm, about 18 h, stronger effect = higher value
[5] = growth suppression of yeast trafficking mutant, preliminary HTS, modulators of trafficking downstream of Golgi apparatus project, 1536-format plate, OD 615 nm (AID 637; in the data active means inhibition above about 30%); details: yeast transport mutant growth, absorbance 615 nm, 18 h; stronger effect = higher value
[6] = H69AR cells + 2 uM doxorubicin, measured here: viability with 2 uM doxorubicin, stronger effect = lower value
[7] = H69AR cells, compound alone cytotoxicity

Compound	viability [1]	viability [2]	differential viability (reversal) ([3]; H69AR cells + 2 uM doxorubicin)	viability [3, 6]	viability [3, 7]	inhibition [4]	inhibition [5]
O=C(c1cc(-c2cccs2)on1)N1CCc2ccccc2C1	103% (inactive)	104% (inactive)	21.8% (inactive)	81.8%	104%	-2.24% (inactive)	-0.48% (inactive)
O=C1CCCc2nc(N3CCCCC3)sc21	88.9% (inactive)	82.8% (inactive)	-6.74% (inactive)	89.6%	82.8%	-0.27% (inactive)	-0.95% (inactive)
Cc1c(Cc2ccccc2)sc(N)c1C(N)=O	86.5% (inactive)	93.5% (inactive)	2.93% (inactive)	90.6%	93.5%	-3.77% (inactive)	5.71% (inactive)
CC(C)OC(=O)CSc1nnc(-c2ccccn2)n1-c1ccccc1	87.3% (inactive)	92.1% (inactive)	-2.68% (inactive)	94.8%	92.1%	-1.87% (inactive)	-9.52% (inactive)
COc1ccc(OC)c(-c2nc3c(C)n[nH]c(=O)c3[nH]2)c1	79.1% (inactive)	69.5% (inactive)	-21.3% (inactive)	90.7%	69.5%	-6.13% (inactive)	-0.95% (inactive)
CC(=O)c1c(C)[nH]c(C(=O)NC2=NCCS2)c1C	80.9% (inactive)	99.8% (inactive)	23.3% (inactive)	76.5%	99.8%	-3.51% (inactive)	-5.4% (inactive)
COc1ccc(Nc2ncc3c(n2)CC(c2ccc(OC)cc2)CC3=O)cc1 (stereo not given)	84.4% (inactive)	97.4% (inactive)	3.81% (inactive)	93.6%	97.4%	-4% (inactive)	4.92% (inactive)
Nc1nc(SCc2nc3scc(-c4cccs4)c3c(=O)[nH]2)n[nH]1	77.5% (inactive)	93.4% (inactive)	-3.9% (inactive)	97.3%	93.4%	-2.67% (inactive)	0.32% (inactive)
O=S(=O)(c1ccc2c(c1)OCCO2)N(Cc1ccc(F)cc1)Cc1nnc(-c2cccs2)o1	81% (inactive)	92.1% (inactive)	8.63% (inactive)	83.4%	92.1%	-3.38% (inactive)	0.79% (inactive)
COC(=O)Oc1c(Br)c(=O)oc2ccccc12	90.8% (inactive)	83% (inactive)	2.87% (inactive)	80.1%	83%	-0.4% (inactive)	-4.13% (inactive)
CC1Cc2ccccc2N1S(=O)(=O)c1ccc2c(c1)n(C)c(=O)c(=O)n2C (stereo not given)	80.8% (inactive)	83.7% (inactive)	-2.65% (inactive)	86.4%	83.7%	-4.93% (inactive)	0% (inactive)
CC1CCCCN1CCNS(=O)(=O)c1ccc2c(c1)oc(=O)n2C (stereo not given)	87% (inactive)	108% (inactive)	7.79% (inactive)	99.9%	108%	-6.13% (inactive)	-1.11% (inactive)
Cc1nnc(NC2CCCCC2)[nH]c1=O	87.5% (inactive)	87.1% (inactive)	6.85% (inactive)	80.3%	87.1%	-5.19% (inactive)	3.02% (inactive)
CN(C)S(=O)(=O)c1cccc(C(=O)Nc2cccnc2)c1	83.9% (inactive)	89.5% (inactive)	7.48% (inactive)	82%	89.5%	-4.93% (inactive)	1.43% (inactive)
COc1cc2c(cc1OC)CN(C(=O)COc1ccc(C#N)cc1)CC2	93% (inactive)	84.8% (inactive)	-12% (inactive)	96.8%	84.8%	0.52% (inactive)	-4.44% (inactive)
CS(=O)(=O)N(CC(=O)N1CCN(c2cccc(Cl)c2)CC1)C1CCCCC1	80.6% (inactive)	79.6% (inactive)	-7.54% (inactive)	87.1%	79.6%	-4.29% (inactive)	-7.78% (inactive)
CC(=O)c1cccc(NS(=O)(=O)c2ccc3c(c2)oc(=O)n3C)c1	92.4% (inactive)	106% (inactive)	8.94% (inactive)	96.7%	106%	-2.67% (inactive)	-1.9% (inactive)
Cc1c(C(=O)Nc2ccncc2)oc2c1C(=O)CC(C)(C)C2	95.9% (inactive)	91.3% (inactive)	-5.27% (inactive)	96.6%	91.3%	-8.4% (inactive)	-1.43% (inactive)
COCCn1cc(C(=O)NCCCN2CCC(C)CC2)c2c3ccccc3n(C)c2c1=O	90.7% (inactive)	88.8% (inactive)	2.62% (inactive)	86.2%	88.8%	-5.97% (inactive)	1.11% (inactive)
O=S1(=O)C=C(Sc2nc3ccccc3s2)c2ccccc21	9.16% (active)	1.38% (active)	0.39% (inactive)	0.99%	1.38%	37.3% (active)	55.6% (active)

Compound	viability [1]	viability [2]	differential viability (reversal) ([3]; H69AR cells + 2 uM doxorubicin)	viability [3, 6]	viability [3, 7]	inhibition [4]	inhibition [5]
COc1ccccc1CN(Cc1nc2ccccc2c(=O)[nH]1)C(=O)Nc1ccccc1	89.4% (inactive)	86.6% (inactive)	-3.29% (inactive)	89.9%	86.6%	-4.61% (inactive)	-4.13% (inactive)
CCOc1ccccc1C(=O)NCCCn1ccnc1	95.3% (inactive)	91.9% (inactive)	4.38% (inactive)	87.5%	91.9%	-4.42% (inactive)	2.7% (inactive)
COC(=O)c1[nH]c2ccc(C)cc2c1NC(=O)CN1CCCc2ccccc21	48.2% (inactive)	67.6% (inactive)	-15.6% (inactive)	83.2%	67.6%	-5.73% (inactive)	0.79% (inactive)
COC(=O)Cc1c(C)nc2nc(-c3ccccc3)[nH]n2c1=O	90.8% (inactive)	102% (inactive)	-4.13% (inactive)	106%	102%	0.53% (inactive)	-5.56% (inactive)
COc1ccc(OC)c(N2Cc3cc(C)c(C)cc3C2)c1	114% (inactive)	95.3% (inactive)	6.88% (inactive)	88.4%	95.3%	-6.97% (inactive)	4.44% (inactive)
Cc1cc(/C=c2/sc3nc4ccccc4n3c2=O)c(C)n1-c1ccccn1	77.6% (inactive)	63% (inactive)	-2.23% (inactive)	65.2%	63%	2.4% (inactive)	-0.48% (inactive)
Cn1c(COc2ccccc2)nnc1SCC(=O)Nc1ccc(N2CCOCC2)c(Cl)c1	94.4% (inactive)	94.4% (inactive)	11.6% (inactive)	82.8%	94.4%	-7.37% (inactive)	-0.48% (inactive)
O=C(NCCN1CCCCC1)c1ccc(=O)oc1	101% (inactive)	99.2% (inactive)	9.61% (inactive)	89.6%	99.2%	-8.03% (inactive)	-2.22% (inactive)
Cn1cnc2c1c(=O)n(Cc1cccc(Br)c1)c(=O)n2C	90.3% (inactive)	86.9% (inactive)	4.32% (inactive)	82.6%	86.9%	-4% (inactive)	5.24% (inactive)
CCn1cc(/C=C(/C#N)S(=O)(=O)c2ccccc2)cn1	110% (inactive)	95.3% (inactive)	9.54% (inactive)	85.8%	95.3%	-7.24% (inactive)	-4.6% (inactive)
O=C(NCC1CCCO1)C1CC(c2ccc(Cl)c(Cl)c2)=NO1 (stereo not given)	111% (inactive)	104% (inactive)	-1.44% (inactive)	105%	104%	-0.13% (inactive)	-8.1% (inactive)
O=C(O)Cn1nc2ccccc2n1	108% (inactive)	93.9% (inactive)	3.65% (inactive)	90.3%	93.9%	-4% (inactive)	8.73% (inactive)
CCOC(=O)c1cc(-c2ccc(N)cc2)sc1N	92.5% (inactive)	93.4% (inactive)	8.46% (inactive)	84.9%	93.4%	-5.07% (inactive)	-0.95% (inactive)
Cc1onc(-c2c(Cl)cccc2Cl)c1C(=O)NCCN1CCOCC1	94.9% (inactive)	89.9% (inactive)	-8.8% (inactive)	98.7%	89.9%	-3.03% (inactive)	1.43% (inactive)
CCCSC1=C(C#N)C(c2ccccc2OCC)CC(=O)N1 (stereo not given)	79% (inactive)	90.1% (inactive)	-3.18% (inactive)	93.3%	90.1%	-2.5% (inactive)	3.33% (inactive)
COc1ccccc1-c1c(C)nn2c(C)c(C(C)=O)cnc12	111% (inactive)	94.3% (inactive)	10.3% (inactive)	84%	94.3%	-6.1% (inactive)	1.27% (inactive)
O=C1CC(C(=O)Nc2ccc(Br)cc2)C2(CCCC2)O1 (stereo not given)	109% (inactive)	101% (inactive)	8.19% (inactive)	93.1%	101%	-4% (inactive)	-1.75% (inactive)
Cc1nn(Cc2ccccc2Cl)c(C)c1NC(=O)C1C2CCC(O2)C1C(=O)O (stereo not given)	93.8% (inactive)	90.9% (inactive)	3.11% (inactive)	87.8%	90.9%	-1.97% (inactive)	-7.14% (inactive)
CC1(C)CC(=O)C2=C(C1)N(Cc1ccco1)C(=O)C2(NC(=O)C1CCCCC1)C(F)(F)F (stereo not given)	88% (inactive)	92.1% (inactive)	10.7% (inactive)	81.3%	92.1%	-4.47% (inactive)	5.56% (inactive)
O=C(Sc1nnnn1C1CCCCC1)c1cccs1	102% (inactive)	98.7% (inactive)	6.21% (inactive)	92.5%	98.7%	-6.53% (inactive)	3.81% (inactive)
